Laboratory results taken from article PMC10521327 (Journal of the American Chemical Society, 2023).
Where two headings read alike, the source gives them in different places. One block for each compound: values may come before it.

Tests used:
[1] = tested on: transferrin receptor 1 (TfR1); assay: Western blot of TfR1 expression in MRC-5 cells; assay type: cell-based; settings: MRC-5, 24 h
Summary of the method: (§1)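 Cells were treated with test compound for 24 h; A2780 cells were treated at 40 μM. Lysates were analysed by Western blot for TfR1 and ferritin heavy chain, with β-actin as loading control. n=4; t-tests against DMSO vehicle. Ferric ammonium citrate supplementation served as an iron-replete comparison in A2780.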

MDA-MB-231 (Breast) = assay: Resazurin antiproliferative assay, 72 h; assay type: cell-based; settings: read-out: IC50 MDA-MB-231 (Breast)
Summary of the method: (§2)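 Cells were incubated with test compound for 72 h. Viability was read by the fluorescence-based resazurin assay (reduction to resorufin), chosen because formazan absorbance (400–800 nm) interferes with colorimetric probes. IC50 values were derived for each line. The panel was cancer lines plus MRC-5 normal lung fibroblasts.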

[2] = tested on: A2780 ovarian cancer cells; assay: Apoptotic cell death by flow cytometry; assay type: cell-based; settings: A2780, 40 μM, 48 h
Summary of the method: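 A2780 ovarian cancer cells were exposed to test compound (40 μM) for 48 h. Flow cytometry then scored the fractions of cells in early and late apoptosis. Runs were in triplicate, reported as mean ± standard deviation, with t-tests against DMSO vehicle.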

Caco-2 (Colon) = assay: Resazurin antiproliferative assay, 72 h; assay type: cell-based; settings: read-out: IC50 Caco-2 (Colon)
Summary of the method: as §2

A2780 (Ovary) = assay: Resazurin antiproliferative assay, 72 h; assay type: cell-based; settings: read-out: IC50 A2780 (Ovary)
Summary of the method: as §2

A549 (Lung) = assay: Resazurin antiproliferative assay, 72 h; assay type: cell-based; settings: read-out: IC50 A549 (Lung)
Summary of the method: as §2

[3] = tested on: transferrin receptor 1 (TfR1); assay: Western blot of TfR1 expression in A2780 cells; assay type: cell-based; settings: A2780, 40 μM, 24 h
Summary of the method: as §1

[4] = tested on: tested cancer cell lines (A2780, MDA-MB-231, Caco-2, A549); assay: Resazurin antiproliferative assay, summary over the cancer cell panel; assay type: cell-based; settings: 72 h, read-out: IC50 range in the tested cancer cell lines
Summary of the method: as §2

[5] = tested on: MRC-5 normal lung fibroblasts; assay: Intracellular calcein assay; assay type: cell-based; settings: MRC-5, 40 μM, 24 h
MRC-5 (Normal lung) = assay: Resazurin antiproliferative assay, 72 h; assay type: cell-based; settings: read-out: IC50 MRC-5 (Normal lung), mean ± SDM, n=3
Summary of the method: as §2

A2780 cells = assay type: cell-based; settings: A2780, 40 μM, 48 h, FAC (50 μM) or holo-Tf (50 μM)
[6] = tested on: A2780 ovarian cancer cells; assay: Cell cycle distribution by flow cytometry; assay type: cell-based; settings: A2780, 40 μM, 24 h
Summary of the method: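 A2780 cells were treated with test compound at 40 μM for 24 h, then analysed by flow cytometry for cell-cycle phase distribution. Triplicate experiments; mean ± standard deviation; t-tests against DMSO vehicle only.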

[7] = tested on: A2780 ovarian cancer cells; assay: Intracellular calcein assay; assay type: cell-based; settings: A2780, 40 μM, 24 h
Summary of the method: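 Calcein-AM delivered calcein to the cytosol, where it is partly quenched by labile iron. Cells were incubated with test compound (40 μM), and the rise in calcein fluorescence was measured against DMSO vehicle. A2780 cells were sampled after 1, 3 and 24 h. Triplicate; mean ± standard deviation; t-tests.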

[8] = In vitro calcein competition for Fe; settings: 50 mM HEPES buffer pH 7.4 and MeOH 3:1 v/v
Summary of the method: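 Cell-free competition: calcein was quenched with Fe(II) (1.0 equiv) in 50 mM HEPES pH 7.4/MeOH (3:1 v/v). Test compound was then added, and recovery of calcein fluorescence was taken as displacement of iron from the probe.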

[9] = tested on: ferritin heavy chain (ferritin H); assay: Western blot of ferritin H expression in A2780 cells; assay type: cell-based; settings: A2780, 40 μM, 24 h
Summary of the method: as §1

[10] = tested on: ferritin heavy chain (ferritin H); assay: Western blot of ferritin H expression in MRC-5 cells; assay type: cell-based; settings: MRC-5, 24 h
Summary of the method: as §1

[11] = Stability / reduction kinetics in fetal bovine serum by HPLC; assay type: in vitro ADME
[12] = Distribution coefficient by shake-flask method; assay type: physicochemical; settings: octanol and PBS (pH 7.4), HPLC
[13] = resazurin assay, 72 h, mean ± SDM, n=3

IC50 (MDA-MB-231 (Breast); Homo sapiens, MDA-MB-231, 72 h): 17 ± 1 µM | IC50 (Caco-2 (Colon); Homo sapiens, Caco-2, 72 h): 67 ± 2 µM | IC50 (A2780 (Ovary); Homo sapiens, A2780, 72 h): 15 ± 1 µM | IC50 (A549 (Lung); Homo sapiens, A549, 72 h): 21 ± 3 µM | IC50 [4]: 15 to 67 µM | Restoration of calcein fluorescence (displacement of Fe(II) from calcein) [8]: fully restore its initial fluorescence
Compound: O=C(O)c1ccc(-n2nc(-c3ccccc3O)nc2-c2ccccc2O)cc1 [DFX, deferasirox]
TfR1 expression level [1]: maintained similar effects, albeit less pronounced | Cells in late apoptosis [2]: 42% | TfR1 expression level [3]: increase of TfR1 expression | Increase of calcein fluorescence [5]: ~ 34% | IC50 (MRC-5 (Normal lung)): 220 ± 20 µM | Effect of iron supplementation on cytotoxicity (A2780 cells): could be rescued by iron supplementation | Effect on cell cycle distribution [6]: S-phase arrest | Increase of calcein fluorescence [7]: ~ 54% | Ferritin H expression level [9]: degradation of ferritin | Ferritin H expression level [10]: maintained similar effects, albeit less pronounced

Half-life t1/2 in serum [11]: > 24 h | Stability (serum, 24 h), remaining ([11]; 24 h): 58% | IC50 (MDA-MB-231 (Breast); [13]): 48 ± 7 µM | IC50 (Caco-2 (Colon); [13]): 92 ± 7 µM | IC50 (A2780 (Ovary); [13]): 45 ± 9 µM | IC50 (A549 (Lung); [13]): 44 ± 9 µM | Log Do/pH7.4 [12]: 0.1
Compound: Cc1nc(-[n+]2nc(-c3ccccc3)nn2-c2ccccc2)sc1C.[Br-] [MTT]
IC50 (MRC-5 (Normal lung)): 32 ± 5 µM

Restoration of calcein fluorescence (displacement of Fe(II) from calcein) [8]: fail to displace calcein-bound iron(II)
Compound: O=C(O)CC(O)(CC(=O)O)C(=O)O [citric acid]

Compound: ferric ammonium citrate [FAC]
TfR1 expression level [1]: maintained similar effects, albeit less pronounced | TfR1 expression level [3]: decrease of TfR1 | Ferritin H expression level [9]: increase of ferritin H levels | Ferritin H expression level [10]: maintained similar effects, albeit less pronounced
